# Test results reported in ChEMBL document CHEMBL4368917, “Synthesis and Evaluation of a QS-17/18-Based Vaccine Adjuvant” (J Med Chem, 2019).
# Calls of active or inactive are those of the source. No cut-off for these calls is given here.
# Assays:
# Mus musculus [1] = experiment: Potentiation of serum IgG/recombinant Porphyromonas gingivalis HagB induced-immune response in BALB/c mouse at 100 ug, sc immunized on day 14 and 28 after 42 days by ELISA; type: functional, organism-based
# In short: (§1)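 Mice from Frederick Cancer Research were immunized with rHagB plus adjuvant (100 or 50 μg; adjuvant given at 1.0 mg/mL as solution or suspension with antigen). Retro-orbital blood was collected before and after immunization, and serum was stored at −20 °C. ELISA plates were coated with rHagB (1 μg/mL) in borate buffered saline pH 8.2; serial two-fold serum dilutions were run in duplicate.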
# Mus musculus [2] = experiment: Potentiation of serum IgG/recombinant Porphyromonas gingivalis HagB induced immune response n BALB/c mouse at 100 ug, sc immunized on day 14 and 28 measured week 4 and 6 post immunization by ELISA; type: functional, organism-based; in short: as §1
# Mus musculus [3] = experiment: Potentiation of recombinant Porphyromonas gingivalis HagB induced Th1/Th2 immune response in BALB/c mouse assessed as increase in IgG1 levels at 100 ug, sc measured at week 4 and 6 by ELISA; type: functional, organism-based; in short: as §1
# Mus musculus [4] = experiment: Potentiation of recombinant Porphyromonas gingivalis HagB induced Th1/Th2 immune response in BALB/c mouse assessed as increase in IgG2a levels at 100 ug, sc measured at week 4 and 6 by ELISA; type: functional, organism-based; in short: as §1
# Mus musculus [5] = experiment: Potentiation of recombinant Porphyromonas gingivalis HagB induced Th1/Th2 immune response in BALB/c mouse assessed as increase in IgG1 levels at 50 ug, sc measured at week 4 and 6 by ELISA; type: functional, organism-based; in short: as §1
# Mus musculus [6] = experiment: Potentiation of recombinant Porphyromonas gingivalis HagB induced Th1/Th2 immune response in BALB/c mouse assessed as increase in IgG2a levels at 50 ug, sc measured at week 4 and 6 by ELISA; type: functional, organism-based; in short: as §1
# [7] = Toxicity in BALB/c mouse assessed as effect on body weight at 50 to 100 ug, sc measured after 41 days; type: organism-based; details: in vivo, 984 h
# In short: (§2)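 Mice were weighed before each immunization and on day 42 after the last immunization. Adjuvant was given with rHagB antigen at 100 μg, or at 50 μg for one group.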
# Mus musculus [8] = experiment: Potentiation of recombinant Porphyromonas gingivalis HagB induced Th1/Th2 immune response in BALB/c mouse assessed as increase in IgG1 levels at 100 ug, sc measured at week 4 by ELISA; type: functional, organism-based; in short: as §1
# [9] = Toxicity in BALB/c mouse assessed as effect on body weight at 100 ug, sc measured after 41 days; type: organism-based; details: in vivo, 984 h; in short: as §2
Compound,Activity (Mus musculus [1]),Activity (Mus musculus [2]),Activity (Mus musculus [3]),Activity (Mus musculus [4]),Activity (Mus musculus [5]),Activity (Mus musculus [6]),Activity [7],Activity (Mus musculus [8]),Activity [9]
CCCCCCCCCCCCNC(=O)[C@H]1O[C@@H](O[C@H]2CC[C@]3(C)[C@H]4CC=C5[C@@H]6CC(C)(C)CC[C@]6(C(=O)O[C@@H]6O[C@H](C)[C@H](O)[C@H](O)[C@H]6O[C@@H]6O[C@@H](C)[C@H](O[C@@H]7OC[C@@H](O)[C@H](O[C@@H]8OC[C@@H](O)[C@H](O)[C@H]8O)[C@H]7O)[C@@H](O[C@@H]7O[C@H](CO)[C@@H](O)[C@H](O)[C@H]7O)[C@H]6O)[C@H](O)C[C@@]5(C)[C@]4(C)CC[C@H]3[C@]2(C)C=O)[C@H](O[C@@H]2O[C@H](CO)[C@H](O)[C@H](O)[C@H]2O)[C@@H](O[C@@H]2OC[C@@H](O)[C@H](O)[C@H]2O)[C@@H]1O,Active,Active,Active,Active,Active,Active,Non-Toxic,,
CCCCCCCCCCCCNC(=O)[C@H]1O[C@@H](O[C@H]2CC[C@]3(C)[C@H]4CC=C5[C@@H]6CC(C)(C)CC[C@]6(C(=O)O[C@@H]6O[C@H](C)[C@H](O)[C@H](O)[C@H]6O[C@@H]6O[C@@H](C)[C@H](O[C@@H]7OC[C@@H](O)[C@H](O[C@@H]8OC[C@](O)(CO)[C@H]8O)[C@H]7O)[C@@H](O)[C@H]6O)[C@H](O)C[C@@]5(C)[C@]4(C)CC[C@H]3[C@]2(C)C=O)[C@H](O[C@@H]2O[C@H](CO)[C@H](O)[C@H](O)[C@H]2O)[C@@H](O[C@@H]2OC[C@@H](O)[C@H](O)[C@H]2O)[C@@H]1O,inactive,,,inactive,,,,inactive,Non-Toxic
